Measurements: ChEMBL document CHEMBL3351590, “8-Methyltryptanthrin-induced differentiation of P19CL6 embryonal carcinoma cells into spontaneously beating cardiomyocyte-like cells” (2014)
Activity calls are given as the source filed them. The calls are words filed in the database; no cut-off is given here.

Assays:
P19CL6 [1] = assay: Induction of Cav1.2 gene expression in C3H/He mouse P19CL6 cells; type: functional, cell-based
Summary of the method: (§1)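 P19CL6 cells are cultured in α-MEM with 10% FBS, with compound (final DMSO ≤0.1%) renewed every 48 h. Total RNA is taken on day 10 and/or 18 and reverse-transcribed with random primers. Real-time PCR: 95 °C 10 min, then 40 cycles of 95 °C 15 s and 60 °C 1 min. Expression is normalized to G3PDH and given as a ratio to day 0.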

P19CL6 [2] = assay: Induction of differentiation of C3H/He mouse P19CL6 cells assessed as beating aggregate formation at 0.1 to 1 uM on day 10 by phase contrast microscopic analysis; type: functional, cell-based
Summary of the method: (§2)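 Cells are seeded at 2.0 × 10^4 per 35 mm dish in α-MEM with 10% FBS, penicillin and streptomycin, plus compound (final DMSO ≤0.1%), with medium changed every 48 h. Aggregates and beating aggregates are counted every 2 days by phase-contrast microscopy in five ×100 fields (total 8.8 mm2), up to day 18. Mean ± SEM, n = 7.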

P19CL6 [3] = assay: Induction of differentiation of C3H/He mouse P19CL6 cells assessed as aggregate formation at 0.1 to 1 uM on day 10 by phase contrast microscopic analysis; type: functional, cell-based; summary of the method: as §2
P19CL6 [4] = assay: Induction of alpha-MHC gene expression in C3H/He mouse P19CL6 cells at 1 uM measured on day 10 and 18 by RT-PCR analysis; type: functional, cell-based
Summary of the method: (§3)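 Cardiac gene qPCR (α-MHC, GATA4, BMP2) in P19CL6 cells kept in α-MEM/10% FBS with agent, medium renewed at 48 h intervals. RNA is harvested on days 10 and 18 and reverse-transcribed with random primers. PCR runs 40 cycles (95 °C 15 s, 60 °C 1 min). Values are normalized to G3PDH, expressed relative to day 0, as mean ± SEM, n = 4.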

P19CL6 [5] = assay: Induction of GATA4 gene expression in C3H/He mouse P19CL6 cells at 1 uM measured on day 10 and 18 by RT-PCR analysis; type: functional, cell-based; summary of the method: as §3
P19CL6 [6] = assay: Induction of BMP2 gene expression in C3H/He mouse P19CL6 cells at 1 uM measured on day 10 and 18 by RT-PCR analysis; type: functional, cell-based; summary of the method: as §3
[7] = Decrease in Cav3.1 gene expression in C3H/He mouse P19CL6 cells at 1 uM on day 10 by RT-PCR analysis relative to control; type: functional, cell-based; summary of the method: as §1
P19CL6 [8] = assay: Induction of Cav3.1 gene expression in C3H/He mouse P19CL6 cells at 1 uM on day 18 by RT-PCR analysis; type: functional, cell-based; summary of the method: as §1
P19CL6 [9] = assay: Effect on Cav3.2 gene expression in C3H/He mouse P19CL6 cells at 1 uM by RT-PCR analysis; type: functional, cell-based; summary of the method: as §1
P19CL6 [10] = assay: Effect on HCN2 gene expression in C3H/He mouse P19CL6 cells at 1 uM by RT-PCR analysis; type: functional, cell-based; summary of the method: as §1
P19CL6 [11] = assay: Effect on HCN4 gene expression in C3H/He mouse P19CL6 cells at 1 uM by RT-PCR analysis; type: functional, cell-based; summary of the method: as §1
P19CL6 [12] = assay: Induction of differentiation of C3H/He mouse P19CL6 cells assessed as beating aggregate formation on day 10 by phase contrast microscopic analysis; type: functional, cell-based; summary of the method: as §2
P19CL6 [13] = assay: Induction of differentiation of C3H/He mouse P19CL6 cells assessed as beating aggregate formation at 0.1 to 1 uM on day 18 by phase contrast microscopic analysis; type: functional, cell-based; summary of the method: as §2
[14] = Increase in area of beating aggregates in C3H/He mouse P19CL6 cells on day 18 by phase contrast microscopic analysis (reference value: 0.5 +/- 0.3 /mm2); type: functional
[15] = Induction of GJA1 gene expression in C3H/He mouse P19CL6 cells at 1 uM on day 18 by RT-PCR analysis relative to control; type: functional; summary of the method: as §1
[16] = Induction of GJA5 gene expression in C3H/He mouse P19CL6 cells at 1 uM on day 10 by RT-PCR analysis relative to control; type: functional; summary of the method: as §1
[17] = Induction of GJA5 gene expression in C3H/He mouse P19CL6 cells at 1 uM on day 18 by RT-PCR analysis relative to control; type: functional; summary of the method: as §1
P19CL6 [18] = assay: Effect on GJA4 gene expression in C3H/He mouse P19CL6 cells at 1 uM by RT-PCR analysis; type: functional, cell-based; summary of the method: as §1
P19CL6 [19] = assay: Effect on GJB1 gene expression in C3H/He mouse P19CL6 cells at 1 uM by RT-PCR analysis; type: functional, cell-based; summary of the method: as §1
P19CL6 [20] = assay: Effect on GJC1 gene expression in C3H/He mouse P19CL6 cells at 1 uM by RT-PCR analysis; type: functional, cell-based; summary of the method: as §1
[21] = Induction of differentiation of C3H/He mouse P19CL6 cells assessed as number of aggregates at 1 uM on day 18 by phase contrast microscopic analysis (reference value: 38.2 +/- 8.4/mm2); type: functional; summary of the method: as §2
[22] = Induction of differentiation of C3H/He mouse P19CL6 cells assessed as number of beating aggregates at 1 uM on day 18 by phase contrast microscopic analysis; type: functional; summary of the method: as §2
P19CL6 [23] = assay: Induction of differentiation of C3H/He mouse P19CL6 cells assessed as beating aggregate formation at 0.1 to 1 uM using compound dissolved in 0.03% DMSO by phase contrast microscopic analysis; type: functional, cell-based; summary of the method: as §2
P19CL6 [24] = assay: Induction of differentiation of C3H/He mouse P19CL6 cells assessed as aggregate formation on day 10 by phase contrast microscopic analysis; type: functional, cell-based; summary of the method: as §2
P19CL6 [25] = assay: Induction of differentiation of C3H/He mouse P19CL6 cells assessed as aggregate formation at 0.1 to 1 uM on day 18 by phase contrast microscopic analysis; type: functional, cell-based; summary of the method: as §2
P19CL6 [26] = assay: Induction of alpha-MHC gene expression in C3H/He mouse P19CL6 cells at 1 uM by RT-PCR analysis; type: functional, cell-based; conditions: TDE = time-dependent effect; summary of the method: as §3
P19CL6 [27] = assay: Induction of GATA4 gene expression in C3H/He mouse P19CL6 cells at 1 uM by RT-PCR analysis; type: functional, cell-based; conditions: TDE = time-dependent effect; summary of the method: as §3
P19CL6 [28] = assay: Induction of BMP2 gene expression in C3H/He mouse P19CL6 cells at 1 uM by RT-PCR analysis; type: functional, cell-based; conditions: TDE = time-dependent effect; summary of the method: as §3
[29] = Induction of alpha-MHC gene expression in C3H/He mouse P19CL6 cells at 1 uM measured on day 10 and 18 by RT-PCR analysis relative to control; type: functional; summary of the method: as §3
[30] = Induction of GATA4 gene expression in C3H/He mouse P19CL6 cells at 1 uM measured on day 10 and 18 by RT-PCR analysis relative to control; type: functional; summary of the method: as §3
[31] = Induction of BMP2 gene expression in C3H/He mouse P19CL6 cells at 1 uM measured on day 10 and 18 by RT-PCR analysis relative to control; type: functional; summary of the method: as §3
[32] = Induction of differentiation of C3H/He mouse P19CL6 cells assessed as beating rate of cardiomyocyte-like cells at 1 uM on day 18 (reference value: 45.2 +/- 4.2 bpm); type: functional
P19CL6 [33] = assay: Induction of Cav1.2 gene expression in C3H/He mouse P19CL6 cells on day 10 and 18 by RT-PCR analysis; type: functional, cell-based; summary of the method: as §1
P19CL6 [34] = assay: Induction of Cav1.2 gene expression in C3H/He mouse P19CL6 cells at 1 uM by RT-PCR analysis; type: functional, cell-based; conditions: TDE = time-dependent effect; summary of the method: as §1
[35] = Induction of Cav1.2 gene expression in C3H/He mouse P19CL6 cells at 1 uM on day 10 by RT-PCR analysis relative to control; type: functional; summary of the method: as §1
[36] = Induction of Cav1.2 gene expression in C3H/He mouse P19CL6 cells at 1 uM on day 18 by RT-PCR analysis relative to control; type: functional; summary of the method: as §1
[37] = Decrease in Cav1.3 gene expression in C3H/He mouse P19CL6 cells at 1 uM on day 10 and day 18 by RT-PCR analysis; type: functional, cell-based; summary of the method: as §1

## CCCc1ccc2c(c1)C(=O)c1nc3ccccc3c(=O)n1-2
P19CL6 [1]
  Activity: inactive
P19CL6 [2]
  Activity: inactive
P19CL6 [3]
  Activity: inactive

## CCc1ccc2c(c1)C(=O)c1nc3ccccc3c(=O)n1-2
P19CL6 [1]
  Activity: inactive
P19CL6 [2]
  Activity: inactive
P19CL6 [3]
  Activity: inactive

## O=C1c2ccccc2-n2c1nc1ccccc1c2=O
P19CL6 [1]
  Activity: inactive
P19CL6 [2]
  Activity: inactive
P19CL6 [3]
  Activity: inactive
P19CL6 [4]
  Activity: inactive
P19CL6 [5]
  Activity: inactive
P19CL6 [6]
  Activity: inactive

## Cc1ccc2c(c1)C(=O)c1nc3ccccc3c(=O)n1-2
[7]
  fold change (FC): 0.21
P19CL6 [8]
  Activity: Active
P19CL6 [9]
  Activity: inactive
P19CL6 [10]
  Activity: inactive
P19CL6 [11]
  Activity: inactive
P19CL6 [12]
  Activity: Dose-dependent effect
P19CL6 [13]
  Activity: Active
[14]
  Activity: 2.7 mm2
[15]
  fold change (FC): 1.38
[16]
  fold change (FC): 17.44
[17]
  fold change (FC): 7.06
P19CL6 [18]
  Activity: inactive
P19CL6 [19]
  Activity: inactive
P19CL6 [20]
  Activity: inactive
[21]
  Activity: 47.3 /mm2
[22]
  Activity: 33.7 /mm2
P19CL6 [23]
  Activity: Active
P19CL6 [24]
  Activity: Dose-dependent effect
P19CL6 [25]
  Activity: Active
P19CL6 [26]
  Activity: tde
P19CL6 [27]
  Activity: tde
P19CL6 [28]
  Activity: tde
[29]
  fold change (FC): 1130.1
[30]
  fold change (FC): 30.3
[31]
  fold change (FC): 84.4
[32]
  Activity: 52.1 bpm
P19CL6 [33]
  Activity: Dose-dependent effect
P19CL6 [34]
  Activity: tde
[35]
  fold change (FC): 1.9
[36]
  fold change (FC): 3.38
[37]
  inhibition: Active
